# Results reported in the EternaBench riboswitch data.
# System: MS2 coat protein
# Experiment: apparent Kd, MS2 coat protein; higher = weaker binding; RNA-MaP array; FMN 200 µM where present
# Outline: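 Binding was read on Illumina sequencing-chip clusters where stalled E. coli RNA polymerase had transcribed each design. A titration of SNAP-549-labelled MS2 coat protein began at 0.7 or 1.5 nM and doubled to 3 µM, once without ligand and once with constant ligand, in 100 mM Tris-HCl pH 7.5, 80 mM KCl, 4 mM MgCl2, BSA, DTT, yeast tRNA and Tween-20. The apparent Kd is the median of filtered per-cluster binding-curve fits, based on green signal normalised to red-channel RNA signal and control-cluster median Fmax.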
# [1] = designed as: OFF switch for flavin mononucleotide, no ligand
# [2] = ligand present: flavin mononucleotide, designed as: OFF switch for flavin mononucleotide
# [3] = designed as: ON switch for flavin mononucleotide, no ligand
# [4] = ligand present: flavin mononucleotide, designed as: ON switch for flavin mononucleotide
Sequence,apparent Kd [1] [nM],apparent Kd [2] [nM],apparent Kd [3] [nM],apparent Kd [4] [nM]
GUGCUUGUCGGAGGAUAUGGUUACAUGAGGAUCACCCAUGUUAUGCUUGGUUACUUGUUUAGUUUCCAGAAGGUCGAUUAGUUG,61,145,–,–
ACAGCGUGAGGAUAUACAUGAGGAUCACCCAUGUGUGGCAGGUUAUCCUGUCAUGAGUGUAGAAGGCACGCUGU,30,90.7,–,–
GGGUGCCCUGCAGAAGCGACAUGAGGAUCACCCAUGUAACGUAGAAGGGCCCGGAACUAAGGUGGGCAGGAUAUACUGUUAGGU,6.76,–,–,–
GGAGCUCACAUUAACAUGAGGAUCACCCAUGUCUCUUGACAUGAGGAUAUGGAUCCUAAUUGGAUCCAGAAGGCAUGGAGCUCC,–,–,1650,108
GGUACUCAAAGAGUACCAAUACGAACAUGAGGAUCACCCAUGUAGGAUAUGCUACUCAAAGAGUAGCAGAAGGAUAUGAUCCAU,77.2,105,–,–
GGUUCGGGAGGAUAUGUGUUUUUGGACAUGAGGAUCACCCAUGUUUUCAUGUUUUUUCCCACAGAAGGUUUGGGCC,18.6,22.9,–,–
CGCCCGGGAGGAUAUCCAAUAUAUGACAUGAGGAUCACCCAUGUUUCCACUCGUACCUCCGGAGAAGGCCCGGCGC,22.2,22.4,–,–
AUUAUACAUGAGGAUCACCCAUGUAAUUAAUUAAUUAAGAUCAAGGAUAUCAGCUCGUUUAGAGCUGAGAAGGUGAUCACAUGU,–,–,356,295
AGUUAAUAUCGAGGAUAUAAGUCUAAGACAUGAGGAUCACCCAUGUGUGUCUUAGAAGGCGAUAUUAACAGCAUGUUACAUGCA,–,–,48.3,8.07
GUCAGCUCGUGAGGAUAUACAUGUGCUGGAGACAGCACUAUUGAGUUCACAUGAGGAUCACCCAUGUAGAAGGCACGAGCUGAU,15.5,27.4,–,–
UUCCUCAAGUAAGGAUAUACCACGGUAUGCUGAGUAGAAGGUACAUGAGGAUCACCCAUGUGCAUCCCACGAUUGCAUUGGUCA,30.4,145,–,–
GGUACUAUCACAGGAUAUGCUUUCCUUUGGGAAGCAGAAGGGUGUAACAUGAGGAUCACCCAUGUGGUGCCCGGGCGUGAGCCC,–,–,51.7,14.8
GUCAGCUCGUGAGGAUAUACAACACUGCUGCGGCAGUGUAUUAAGAUCACAUGAGGAUCACCCAUGUAGAAGGCACGAGCUGAU,13.7,262,–,–
GGUACUCAAAGAGUACCAAUACGAACAUGAGGAUCACCCAUGUAGGAUAUGUUUUCGCCGGAGUAUCAGAAGGACAUGUGCCUA,10.9,9.15,–,–
UUCCGGCGUGUAGGAUAUGGAUCCGAUUAGGAUCCAGAAGGACAUGAGGAUCACCCAUGUACAUGUAAACAGUCAUCACCGGAA,6.09,7.65,–,–
UGGUACAUGGGAGGAUAUCCUCAAGAACAUGAGGAUCACCCAUGUAAUUAUAAGCCGAAAGGCAUGGAGAAGGCCCAUGUACCU,–,–,66.4,16
AUGGUUCGAUUAGGAUAUUAUAGAUUGAAUAGUAUGAUUUACAUGAGGAUCACCCAUGUUACAUAUAAGAAGGAAUCGAAUCAU,20.1,11.6,–,–
GUUUCACAUGAGGAUCACCCAUGUGAGGAUAUCUAUUUGUUAACCGUAGUUAAUAGAUAGAGAAGGCGCGUGAU,69,74.5,–,–
UGUAACCUAGGAUAUACAUGAGGAUCACCCAUGUAAUGUAGUAUAGUGUGUGUGAGGUGUAGAAGGAGGGAUGU,79.5,125,–,–
GUGGGUCGGGAGGAUAUUCGGGCUCAUGGGCUUGGAGAAGGCUCGACAUGAGGAUCACCCAUGUAAGUGUUCUU,50,621,–,–
CUUUAUGUUGAGGAUAUGCACCAGCUCACUGACGCAGAAGGCGACACAUGAGGAUCACCCAUGUCAGUUCGCGU,17.6,17.8,–,–
UUUUCAUCAUCAGGAUAUUAACGUGGGCUACUUUAAGAAGGGAUAGUGGGAGAGGAUGUGAAACAUGAGGAUCACCCAUGUUGU,–,–,14.2,10
CAGCUGAAAGUGAGGAUAUAGACUGCUUCGGCAGUCUAGAAGGCACAUGAGGAUCACCCAUGUCUCAACAGCUG,16.6,70.2,–,–
AGCUACGUUUCGUAGCAGCUAGGUGAGGAUAUCCUUUACAUGAGGAUCACCCAUGUAUAGCCAUGGGAGAAGGCGCCUAGAAAG,–,–,181,16.9
ACCCGACAUGAGGAUCACCCAUGUAAACAAUCAUGAGGAUAUCCGGAGCAAGUGCUCCAGGGAGAAGGCAUAAAAG,–,–,76.3,42.2
ACCGAAUGAACAUGAGGAUCACCCAUGUACCCGAAAGGGAAUGAGGAUAUCGAUAGCAAAGCUAUCGAGAAGGCAUGGGUCGGU,–,–,573,169
GGCAUAAACGAGGAUAUCGUUACGGAAACGUAACGAGAAGGUGUAACAUGAGGAUCACCCAUGUUCCUCAAGCC,30.5,33,–,–
GCUCGGAGAGGAUAUACAUGAGGAUCACCCAUGUAGGUAAGCAGCGAUGGCAGUCCAUGUAGAAGGUUCAGGUG,43.4,49.7,–,–

Sequence,apparent Kd [1] [nM],apparent Kd [2] [nM],apparent Kd [3] [nM],apparent Kd [4] [nM]
AGAUCCUGAGUCAGGAUAUAGAGACGGUAGUCGGGCUAGAAGGGACAUGAGGAUCACCCAUGUGGGUUCGGGCC,14.2,19.3,–,–
GGACGUCACAUGAACAUGAGGAUCACCCAUGUAAAUUCUCAUGAGGAUAUGGUUCCUAAUUGGAACCAGAAGGCGUGGACGUCC,–,–,957,430
CCUUUGAAGAUCCUAAAUUUCGACAUGAGGAUCACCCAUGUGCAGGAUAUCGUGCCAGUGAUGUACGAGAAGGGCCGUCUCUGC,160,155,–,–
ACUGACAUGAGGAUCACCCAUGUCUUGAAUAGGUCAAAUUCACAGGAUAUGCACUUGGACAGGGUGCAGAAGGGUGAUGCAAUG,–,–,57,12.2
GCAGCUAAUAUUAUACAUGAGGAUCACCCAUGUUACAUGAGUAAGGAUAUUGAUGAUUAUAUAAACAAGAAGGUACGUAGCUGC,–,–,15.7,7.49
UUUAUUUCGGCAGGAUAUACAUGUAUAUAUAUUCCUUCAUAUCUUAUUACAUGAGGAUCACCCAUGUAGAAGGGCCUUCUUCUC,38.4,42.1,–,–
AUCGGCUCGUCAGGAUAUACGUCACUGCGUCAGCAGUGUGGUAAGAUCACAUGAGGAUCACCCAUGUAGAAGGGACGAGCUGAU,13.6,268,–,–
AAUAACAGAGGAUAUACUGUUUUAUGUGUUUGUUAUUUUGAACAUGAGGAUCACCCAUGUAGAAGGCUGAAUGA,28.9,29.7,–,–
GCGUUCUUGUAGAAGGUACAUAAAAUCUAUUUUUAACACAUGAAACAUGAGGAUCACCCAUGUUGUAAGGAUAUACAUGAACGC,–,–,7.03,5.88
ACUGGUCGAGGAUAUACAUGAGGAUCACCCAUGUCGAUCAACCAGCGAUAGCUGGAAUGUAGAAGGCGACCAGU,200,446,–,–
GCCGCCCGAUCUGGCUUUUGGGCUAGAAGGGCAUAUGUGGUUCAGGACAUGAGGAUCACCCAUGUGCAGGAUAUAGCCCACCGC,25.1,53,–,–
AAUUAGGUCACAGGAUAUACAACAUCCAAUGCUGUAGAAGGGUGUCACAAUCAUAGCUGACAUGAGGAUCACCCAUGUAUCCAC,–,–,202,106
AGGGUAUGAACAUGAGGAUCACCCAUGUAAACGGAAACGAAUGAGGAUAUCGAUAGCAAAGCUAUCGAGAAGGCAUGGGACCCU,–,–,286,49.1
GUAAGCGACCAGAAGGGUGACAUGAGGAUCACCCAUGUAGAUGUGUUCCCGCUUGGGAACCGUCCACAGGAUAUGGUUGGCUAU,–,–,35.3,18
AAUAUGAGCUGGAAUAACCUCAAAACAUGAGGAUCACCCAUGUAGGAUAUCAGCACGAUAAGUGCUGAGAAGGACAACCAGCUC,13.9,18.1,–,–
GGAUCGCAAGAAGAUCCAAUACGAACAUGAGGAUCACCCAUGUAGGAUAUGCUAGAAGAAGAGUAGCAGAAGGACAUGUGCCUU,9.79,42.7,–,–
AUCAGCUCGUCAGGAUAUACAACACUGCUUCGGCAGUAUGAUAAGAUAACAUGAGGAUCACCCAUGUAGAAGGGACGAGCUGAU,6.99,9.17,–,–
AUAAGCUCGUCAGGAUAUGCGACACUGUUUCGGCAGUGUGGUAUGAUCACAUGAGGAUCACCCAUGUAGAAGGGACGAGCUUAU,6.09,11.7,–,–
CAUUGACAUGAGGAUCACCCAUGUCAGGAUAUGCUUCAUGACACGAAAGUGUCAUGAAGCAGAAGGGACAUGCC,19.4,31.8,–,–
GACUUGUUAGGAUAUCUUACUUUUGCAUCAUAGUAACCAUUGGAGAAGGGACAUGAGGAUCACCCAUGUUUGGU,34.7,35,–,–
GCCGAUUAAGUGAGGAUAUACCUAUGGAUACAUAGGUAGAAGGUACAUGAGGAUCACCCAUGUUCCUCAUCGGC,10,12.2,–,–
AAGUAGAUCCGAGGAUAUACAAGCCGGAAACGGUACAUGAGGAUCACCCAUGUAGAAGGCGGAUCUACAGGUACUAAAGUACCA,5.53,9.17,–,–
UUGUUACAUGAGGAUCACCCAUGUGAGGAUAUGGUUCGGUACUGUCCUGUCGCGUACUCCAGAAGGCACGUGUU,30.8,37.4,–,–
CACGUCAGGAAACGGAGCGGCCAACAUGAGGAUCACCCAUGUGAGGAUAUGCCUACUAAAAGUAGGCAGAAGGCACAGAAGGCA,38.2,160,–,–
UAAACGUUCUAGAAGGUGCUUUUGUUAAACAAGCAAGGAUAUAGACAUGAGGAUCACCCAUGUCUUUGUGACAUCGACAUACUU,8.44,11.2,–,–
CAGUACUGAGGAUAUACAUGAGGAUCACCCAUGUGUUCCAGCUAGGAAACUAGCAGAAGUAGAAGGCAGUACUG,24.6,441,–,–
AGUUCUUGUGAAGGAUAUACGGCGGGUCGCGCAGUAGAAGGUCACAUGAGGAUCACCCAUGUCGACAAUGUGCAGUAUCGACAA,135,271,–,–
